# Screens: PubChem BioAssay, Broad Institute
# AF4-AF9 inh: blocks AF4 peptide binding to human AF9 | P42568 | AlphaScreen, biotin-AF4 peptide binding to FLAG-AF9 | inhibition, % at 10 µM | 350,000 compounds, 0.47% hits | AID 651704;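 active = every replicate reaching a set inhibition limit, whatever the replicate mean, cut at about 25% in these data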;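 also: 0% = plate neutral control median and 100% = total signal loss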
# FN deposition inh: fibronectin deposition inhibition; inhibition, % at 12.6 µM; 350,000 compounds, 0.086% hits; AH1F fibroblasts, Alexa488-fibronectin deposition fluorescence, overnight; AID 743247;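 active = mean inhibition across replicates of 30% or more, regardless of how many single replicates reach that level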;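 also: positive control wells lacked labelled fibronectin entirely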
#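 Schedule: 1 h cell adhesion before compound, then overnight fibronectin incubation; test system: AH1F fibroblast monolayer depositing Alexa488-labelled fibronectin into matrix; quantity: 10000 AH1F cells per well; probe or stimulus: fluorescent fibronectin at 24 nM final; signal: fluorescence, ex 485 nm, em 525 nm; evaluation: percent inhibition as loss of matrix-bound fibronectin fluorescence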
# ERp5 block: blocks human ERp5 reductase activity on insulin. AID 651711. Q15084. ERp5 insulin aggregation, absorbance 650 nm, 90 min. 350,000 compounds, 0.05% hits. inhibition, % at 9.99 µM;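 active = mean replicate inhibition above about 25%, with every replicate also reaching it, limit read from the data, passing the limit was not always enough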
# SIRT5 block: inhibitors of human sirtuin-5 desuccinylase; Q9NXA8; Purified SirT5, succinyl-peptide AMC, trypsin-coupled fluorescence; inhibition, % at 15 µM; 330,000 compounds, 1.1% hits; AID 652115; in the data active = inhibition above about 15%
# PDI turbidity: PDI (human) enzyme inhibition; PDI insulin aggregation turbidity, A650, 90 min; AID 588391; inhibition, % at 10 µM; P07237; 350,000 compounds, 0.052% hits;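 active = mean inhibition across replicates of 30% or more, whatever share of single replicates reach that level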
# Target sequence (P07237 whole entry, looked up): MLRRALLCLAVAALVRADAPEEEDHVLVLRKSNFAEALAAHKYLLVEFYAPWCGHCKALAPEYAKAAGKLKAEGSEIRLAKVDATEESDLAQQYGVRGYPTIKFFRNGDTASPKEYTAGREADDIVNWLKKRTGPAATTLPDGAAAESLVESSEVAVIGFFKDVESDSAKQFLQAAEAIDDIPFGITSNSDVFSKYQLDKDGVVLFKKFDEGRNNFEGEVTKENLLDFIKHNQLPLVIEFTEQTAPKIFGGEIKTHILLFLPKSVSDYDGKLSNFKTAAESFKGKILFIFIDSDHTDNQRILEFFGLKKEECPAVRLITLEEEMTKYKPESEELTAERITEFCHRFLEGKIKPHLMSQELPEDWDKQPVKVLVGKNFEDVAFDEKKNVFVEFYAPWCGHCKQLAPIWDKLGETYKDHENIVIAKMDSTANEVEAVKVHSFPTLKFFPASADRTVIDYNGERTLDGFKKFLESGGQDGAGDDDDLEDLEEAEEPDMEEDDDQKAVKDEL
# * hit, by the source's call; / = not tested or not shown; ! = not active in a repeat. The list is not random: actives were taken first. Their share in the collection is about 1.3%.
SMILES,AF4-AF9 inh,FN deposition inh,ERp5 block,SIRT5 block,PDI turbidity
CN(C)C(=O)C[C@H]1C[C@@H]2c3cc(NS(C)(=O)=O)ccc3O[C@@H]2[C@H](CO)O1,-1,2,15,1,/
O=C(NC1CCCCCCC1)c1ccc(CNc2c(N3CCOCC3)c(=O)c2=O)cc1,40*,-3,3,1,3
CN(C)CCNc1ccc2ncn3c4ccc(O)cc4c(=O)c1c23,34*,6,5,1,4
COc1ccc(OC)c(C(=O)NC(CC(N)=O)c2ccc(N3CCC(N4CCCC4)CC3)c([N+](=O)[O-])c2)c1 (stereo unspecified),7,15,1,-1,1
O=C(COc1ccc(-c2nnco2)cc1)NC1CCCc2ccccc21 (stereo unspecified),/,-12,/,/,-1
Cc1nc2c(Br)cc(Br)cc2c(=O)n1-c1ccccc1NC1OCC(O)C(O)C1O (stereo unspecified),-7,3,-8,-3,8
O=C(CSc1nc2nn(-c3ccccc3)c(=O)c-2c2n1CCCCC2)c1ccc(O)c(O)c1,/,/,/,/,53*
CO[C@@H](CN(C)S(=O)(=O)c1ccc(Cl)cc1)[C@H](C)CN([C@H](C)CO)S(=O)(=O)c1cccc(Cl)c1,-4,-3,0,16*,/
CSc1ncc(C(=O)Nc2ccccc2F)c(-c2ccccc2)n1,-3,0,-1,1,-1
CCCCOc1ccc(C(=O)Nc2ccc(CN3CCOCC3)cc2)cc1,-1,-10,1,29*,2
CN(Cc1nccn1C)C(=O)CC1C(=O)NCCN1Cc1ccccc1C(F)(F)F (stereo unspecified),-1,-10,1,17*,2
Oc1cccc(Nc2c3ccccc3nc3ccccc23)c1,0,-3,-5,-9,10
CN1CCN(CCCNC(=O)c2ccc(/C=C3\Sc4ccccc4N(Cc4ccccc4F)C3=O)cc2)CC1,36*,0,5,4,-5
CCOC(=O)c1ccc(S(=O)(=O)NC2CC2)cc1,-10,-8,1,2,-4
O=C(Nc1ccccc1)/C(=C/c1ccc(O)cc1)NC(=O)c1ccco1,-7,-15,0,30*,-3
COc1ccc(S(=O)(=O)Nc2ccc3c(c2)C(=O)N([C@@H](C)CO)C[C@@H](C)[C@H](CN(C)Cc2ccc(C(F)(F)F)cc2)OCCCC[C@H](C)O3)cc1,2,3,1,7,/
COC(=O)c1ccc2nc(-c3cccc(Br)c3)c(Cc3ccccc3OC)n2c1,1,2,-5,-4,/
O=C(O)CN1C(=O)/C(=C2\SC(=S)N(C(Cc3ccccc3)C(=O)O)C2=O)c2ccccc21 (stereo unspecified),0,-1,0,17*,0
CN1CCN(C(=O)C[C@H]2CC[C@@H]3[C@@H](COc4ccc(NC(=O)C5CCCC5)cc4C(=O)N3C)O2)CC1,47*,-6,3,6,/
O=C(Cn1[nH]c(=O)c2ccccc2c1=O)OCC(=O)c1ccc(F)cc1,-8,2,-10,16*,3
CCCC(=O)N1CC2(C1)CN(S(=O)(=O)c1ccc(C)cc1)[C@H](CO)c1[nH]c3cc(OC)ccc3c12,2,-1,0,15*,/
Cc1ccc(C)c(S(=O)(=O)NCc2ccc(C(=O)NCc3ccco3)cc2)c1,/,-1,/,/,-4
O=S(=O)(c1cccc(NC(=S)N2CCN(c3ccc(F)cc3)CC2)c1)C(F)F,-3,-4,7,30*,-1
O=C(Nc1ccccc1C(=O)O)c1cc(S(=O)(=O)Nc2ccccc2)ccc1Cl,-4,13,-7,23*,-51
N#C[C@@H]1[C@@H](c2ccccc2C2=CCCCC2)[C@H](CO)N1C(=O)Cc1ccncc1,-1,-21,-4,0,/
SMILES,AF4-AF9 inh,FN deposition inh,ERp5 block,SIRT5 block,PDI turbidity
COc1ccc(NC(=O)c2cc(-c3cccs3)on2)c(OC)c1,34*,3,-1,2,-6
CN(C)c1ccc(/C=C/c2ccc3c4ccccc4ccc3[n+]2-c2ccccc2)cc1,94*,27,13,1,-15
COc1ccc(/C=C/C(=O)C23CC4CC(CC(C4)C2)C3)cc1CN1CCOCC1,26*,1,-6,-8,0
C[C@@H]1CN([C@H](C)CO)C(=O)Cc2cc(NC(=O)Nc3cccc4ccccc34)ccc2O[C@H]1CN(C)C(=O)Nc1cccc2ccccc12,-1,/,15,6,/
O=C(C[C@H]1CC[C@@H]2[C@H](COC[C@@H](O)CN2C(=O)Nc2ccc(F)cc2)O1)NCCc1ccncc1,-1,-14,4,-4,/
Cc1noc(C)c1S(=O)(=O)Nc1ccc2c(c1)CC(=O)N([C@@H](C)CO)C[C@H](C)[C@H](CN(C)Cc1ccccc1)O2,-1,/,0,-4,/
C[C@@H]1CN([C@@H](C)CO)C(=O)c2cccc(NC(=O)C3CCOCC3)c2O[C@@H]1CN(C)Cc1ccncc1,44*,-5,5,1,/
N/C(=N\OC(=O)CCCc1ccccc1)c1ccccn1,0,6,2,-5,5
COc1cc(CN2C[C@@H]3N[C@H](C2)C3c2ccc(-c3ccccc3C)cc2)cc(OC)c1 (stereo partly specified),27*!,13,-5,6,/
CC1Sc2ccc(C(=O)Nc3cc(S(C)(=O)=O)ccc3Cl)cc2NC1=O (stereo unspecified),0,3,4,0,-2
COc1ccc(C(=O)NCc2cc(C(C)C)no2)cc1OC1CCN(C(C)C)CC1,-1,6,-10,-7,-3
COc1cc(C(CCN2CCOCC2)c2c(OC)cc(OC)c3c2OC(=O)CC3c2ccc(N(C)C)cc2)cc(OC)c1OC (stereo unspecified),49*,4,-2,1,3
CCCc1c(C)nc(N2CCN(c3ccc(F)cc3)CC2)[nH]c1=O,-1,-1,1,21*,-4
C[C@H](CO)N1C[C@H](C)[C@H](CN(C)C(=O)Nc2ccc(F)cc2)Oc2ccc(NC(=O)Cn3cnnn3)cc2C1=O,-1,-11,-7,-1,/
C[C@@H]1CN([C@@H](C)CO)C(=O)c2cc(Br)cnc2O[C@H]1CN(C)Cc1cccc(F)c1,-1,8,37*!,-5,/
COc1ccc(CO/N=C/c2c(C)[nH]c(=O)[nH]c2=O)cc1,/,/,/,/,-5
Cc1cnc(CNC(=O)c2ccc3sc([C@@H]4O[C@H](CO)[C@H](O)[C@H](O)[C@H]4O)nc3c2)cn1,-3,2,7,/,-1
O=c1cc(CSc2nnnn2-c2ccccc2)nc2sccn12,-1,8,-9,0,0
Cc1ccc(N2CC(C(=O)Nc3ccc(S(=O)(=O)Nc4nccs4)cc3)CC2=O)cc1C (stereo unspecified),-1,0,0,18*,-11
C[C@@H]1CN([C@@H](C)CO)S(=O)(=O)c2ccc(/C=C/c3ccccc3)cc2O[C@@H]1CN(C)C(=O)C1CC1,5,-5,2,17*,/
O=C(Nc1ccc(C(F)(F)F)cc1)C1CCN(c2cnccn2)CC1,-1,-8,7,1,18
CS(=O)(=O)N(CC(=O)N1CCN(Cc2ccccc2)CC1)c1cccc(F)c1,0,-7,1,19*,-3
CCc1ccc(CN(C)CCc2ccccn2)cc1,-45,/,4,21*,19
